The nature of data set [1]: Toxicity in human subcutaneous preadipocytes assessed as decrease of mitochondrial DNA abundance at 3 uM after 30 days by RT-PCR analysis. The data set is classed as cell-based. As to conditions: 720 h. The procedure, abridged:
(§1)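 mtDNA content of differentiated preadipocytes at day 30 or 60 of drug exposure was measured by real-time quantitative PCR with human-specific primers. Absolute copy numbers came from serial dilutions of plasmid standards. Three independent experiments.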

The nature of data set [2]: Toxicity in human subcutaneous preadipocytes assessed as decrease of mitochondrial DNA abundance at 3 uM after 60 days by RT-PCR analysis. The data set is classed as cell-based. To be noted: 1440 h. The procedure, abridged:
as §1

The nature of data set [3]: Toxicity in human subcutaneous preadipocytes assessed as decrease of mitochondrial DNA copy number per cell at 3 uM after 60 days by RT-PCR analysis. The data set is classed as cell-based. Details: scale not given: the % may be the effect or the level left. To be noted: 1440 h. The procedure, abridged:
as §1

A short description of data set [4]: Toxicity in human subcutaneous preadipocytes assessed as acquisition of adipocyte shape at 3 uM after 30 days using oil red O fluorescence staining by conventional fluorescence microscopy. In kind it is cell-based. As to conditions: 720 h. In short, it runs like this: (§2)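 On day 30 of differentiation with drug present from day 0, cells were fixed in 10% formalin and stained with 0.21% oil red O. Staining was viewed by fluorescence and light microscopy. For quantification, dye was extracted with isopropanol and read at 495 nm, also adjusted for viable cell number. Five independent experiments.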

Data set [5] in a line: Toxicity in human subcutaneous preadipocytes assessed as triacylglyceride droplets at 3 uM after 30 days using oil red O fluorescence staining by conventional fluorescence microscopy. To be noted: 720 h. In kind it is cell-based. The procedure, abridged: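 Preadipocytes were differentiated with a hormone cocktail (IBMX for the first 7 days, dexamethasone, insulin, indomethacin; high-glucose DMEM for days 0–18), with drug or vehicle present from day 0 to day 30. Cells were fixed in 10% formalin, stained with 0.21% oil red O in 60% isopropanol, and imaged by fluorescence microscopy. Quantification was by isopropanol extraction at 495 nm, optionally adjusted for viable cells.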

The nature of data set [6]: Toxicity in human subcutaneous preadipocytes assessed as decrease of cell cultures at 3 uM after 30 days using oil red O fluorescence staining by conventional fluorescence microscopy. In kind it is cell-based. To be noted: 720 h. In short, it runs like this: as §2
Data set [7] can be described thus: Toxicity in human subcutaneous preadipocytes assessed as decrease of cell viability measured every 5 days at 3 uM after 30 days using […]. As to conditions: 720 h. The data set is classed as cell-based. In short, it runs like this: (§3)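 Trypan blue exclusion counted by microscopy at each medium change every fifth day during 30 days of drug exposure in differentiating pooled preadipocytes. Final viability was calculated by excluding the cumulative percentage of dead cells. Five independent experiments.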

Data set [8] can be described thus: Toxicity in human subcutaneous preadipocytes assessed as cell death at 3 uM after 30 days using […]. To be noted: 720 h. In kind it is cell-based. The procedure, abridged:
as §3

A short description of data set [9]: Toxicity in fully differentiated human subcutaneous preadipocytes assessed as cell death at 3 uM after 30 days using […] by conventional fluorescence microscopy. As to conditions: 720 h. The procedure, abridged: as §3
Data set [10] can be described thus: Toxicity in human subcutaneous preadipocytes assessed as decrease of PPARgamma expression at 0.1 uM after 18 days by RT-PCR analysis. In kind it is cell-based. To be noted: 432 h. The procedure, abridged: (§4)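 Differentiating preadipocytes were harvested at day 18. RNA from three plates was pooled and reverse transcribed, and qRT-PCR was run with 42 cycles of 94/55/72°C. Values were normalized to transferrin receptor or beta-actin by standard curve. Triplicates from three independent experiments.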

A short description of data set [11]: Toxicity in human subcutaneous preadipocytes assessed as decrease of PPARgamma expression at 3 uM after 18 days by RT-PCR analysis. To be noted: 432 h. In kind it is cell-based. The procedure, abridged: as §4
A short description of data set [12]: Toxicity in human subcutaneous preadipocytes assessed as decrease of C/EBPalpha expression at 0.1 uM after 18 days by RT-PCR analysis. In kind it is cell-based. As to conditions: 432 h. In short, it runs like this: as §4
Data set [13] can be described thus: Toxicity in human subcutaneous preadipocytes assessed as decrease of C/EBPalpha expression at 3 uM after 18 days by RT-PCR analysis. In kind it is cell-based. As to conditions: 432 h. In short, it runs like this: as §4
Data set [14] can be described thus: Toxicity in human subcutaneous preadipocytes assessed as decrease of adiponectin expression at 3 uM after 30 days by ELISA. As to conditions: 720 h. The data set is classed as cell-based. In short, it runs like this:
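Adiponectin secreted into the medium over days 25 to 30 of drug exposure in differentiating preadipocytes was measured by sandwich ELISA of culture supernatant. Three independent experiments.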

Data set [15] can be described thus: Toxicity in human subcutaneous preadipocytes assessed as decrease of insulin-sensitizing adipokine expression at 3 uM after 30 days by RT-PCR analysis. In kind it is cell-based. To be noted: 720 h. In short, it runs like this:
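Adiponectin mRNA at day 30 was measured by qRT-PCR normalized to transferrin receptor or beta-actin, using pooled RNA and cDNA. Triplicates from three independent experiments.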

Data set [16] concerns Homo sapiens. The experiment in a line: Inhibition of electron transport protein complex 1/3 in human subcutaneous preadipocytes at 3 uM after 30 to 60 days by photometric analysis. The data set is classed as cell-based. In short, it runs like this: (§5)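 Pooled primary human abdominal subcutaneous preadipocytes induced to differentiate with drug (DMSO vehicle, ≤0.1%) added at day 0 and kept to day 30 or 60. Cells sonicated twice for 10 s; substrates added to lysates and conversion by complexes I+III, II+III, IV, V and citrate synthase read photometrically at 37°C. Three independent experiments.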

Data set [17] has as its system Homo sapiens. The experiment in a line: Inhibition of electron transport protein complex 2/3 in human subcutaneous preadipocytes at 3 uM after 30 to 60 days by photometric analysis. The data set is classed as cell-based. In short, it runs like this: as §5
For data set [18], the system named is Homo sapiens. The data set is described as follows: Inhibition of electron transport protein complex 4 in human subcutaneous preadipocytes at 3 uM after 30 to 60 days by photometric analysis. The data set is classed as cell-based. In short, it runs like this: as §5
In data set [19] the test system is Homo sapiens. The data set is described as follows: Inhibition of electron transport protein complex 5 in human subcutaneous preadipocytes at 3 uM after 30 to 60 days by photometric analysis. In kind it is cell-based. In short, it runs like this:
as §5

Data set [20] relates to Homo sapiens. The experiment in a line: Inhibition of citrate synthase in human subcutaneous preadipocytes at 3 uM after 30 to 60 days by photometric analysis. In kind it is cell-based. In short, it runs like this: as §5
The nature of data set [21]: Toxicity in human subcutaneous preadipocytes assessed as effect on mitochondrial membrane potential at 3 uM after 30 days using JC-1 red/green fluorescence dye by flow cytometry analysis. The data set is classed as cell-based. As to conditions: 720 h. In short, it runs like this: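 Pooled primary human subcutaneous preadipocytes (passage ≤4) were differentiated with drug or DMSO vehicle from day 0 and cultured 30 days. Staining with the JC-1 kit was followed by flow cytometry, and the JC-1 red/green fluorescence intensity ratio was used as the membrane potential read-out. CCCP served as the depolarization control. Three independent experiments, means ± SEM.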

Data set [22] in a line: Toxicity in human subcutaneous preadipocytes assessed as effect on mitochondrial mass at 3 uM after 30 days using […] by flow cytometry analysis. The data set is classed as cell-based. As to conditions: 720 h.

Calls of active or inactive are those of the source. No cut-off for these calls is given here.

Regarding `Cc1cn([C@H]2C=C[C@@H](CO)O2)c(=O)[nH]c1=O` [STAVUDINE], the Activity result in data set [1] is “Toxic”; in [2], “Toxic”; in [3], 50%; in data set [4], “Non-toxic”; in [5], “Non-toxic”; in data set [6] it was “Toxic”. The Activity entry in data set [7] is “Toxic”; in [8] it was “Toxic”; in data set [9] it was “Toxic”; in [10], “Non-toxic”; in data set [11], “Non-toxic”; in data set [12] it was “Non-toxic”. The Activity entry in [13], in [14], in [15], in data set [21] and in [22] was “Non-toxic” each time. Besides, the inhibition result in [16], in data set [17], in data set [18], in data set [19] and in data set [20] was “inactive” each time.

The record behind these values is ChEMBL document CHEMBL1687753, “Mitochondrial DNA depletion and respiratory chain activity in primary human subcutaneous adipocytes treated with nucleoside analogue reverse transcriptase inhibitors” (Antimicrob Agents Chemother, 2010).
